Measurements published in ChEMBL document CHEMBL3120111, “Bilirubin and related tetrapyrroles inhibit food-borne mutagenesis: a mechanism for antigenotoxic action against a model epoxide” (J Nat Prod, 2013).
Calls of active or inactive are those of the source. The rule behind the calls is not given here.

Columns and labels:
[1] = system: Salmonella typhimurium; experiment: Antimutagenic activity against PhIP-induced Salmonella typhimurium TA98 mutagenesis assessed as reduction in His+ revertants after 48 hrs by microscopy in presence of S9 liver homogenate; format: functional, organism-based; conditions: Salmonella enterica subsp. enterica serovar Typhimurium, Liver S9 fraction
Procedure, shortened: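 Ames preincubation in TA98 with rat liver S9 mix (Aroclor 1254-induced, with NADP and glucose-6-phosphate). PhIP was 0.1×10^-7 mol/plate in DMSO; tetrapyrroles were in DMSO at 0.01–2 µmol/plate (bilirubin 0.01–0.75). Preincubation 25 min at 37 °C with shaking, then top agar on minimal glucose plates for 48 h at 37 °C. His+ revertants counted manually after microscopic lawn check. Triplicate plates, repeated independently.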

[2] = system: Salmonella typhimurium; experiment: Antimutagenic activity against PhIP-induced Salmonella typhimurium TA98 mutagenesis preincubated at 0.01 to 10 umol/plate for 25 mins by Ames test in presence of S9 liver homogenate relative to control; format: functional, organism-based; conditions: Salmonella enterica subsp. enterica serovar Typhimurium, Liver S9 fraction
[3] = system: Salmonella typhimurium; experiment: Antimutagenic activity against PhIP-induced Salmonella typhimurium TA98 mutagenesis preincubated at 0.5 umol/plate for 25 mins by Ames test in presence of S9 liver homogenate relative to control; format: functional, organism-based; conditions: Salmonella enterica subsp. enterica serovar Typhimurium, Liver S9 fraction
Procedure, shortened: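 IP0.5 is the percent inhibition of PhIP-positive-control revertants (0.1×10^-7 mol/plate PhIP, TA98, with S9) at 0.5 µmol/plate tetrapyrrole. It was derived from dose-response data in the 25 min preincubation plate assay, with 48 h incubation at 37 °C. Three positive-control plates and six solvent-control plates per test.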

[4] = system: Salmonella typhimurium; experiment: Mutagenic activity in Salmonella typhimurium TA98 mutagenesis preincubated at 0.5 umol/plate for 25 mins by Ames test in presence of S9 liver homogenate relative to aflatoxin B1; format: toxicity, organism-based, Liver S9 fraction; conditions: salmonella enterica subsp. enterica serovar typhimurium

Structure (SMILES)	Activity [1]	Activity [2]	inhibition [3]	Activity [4]
C=CC1=C(C)/C(=C/C2=NC(=C\c3[nH]c(/C=C4\NC(=O)C(C)=C4C=C)c(C)c3CCC(=O)O)/C(CCC(=O)O)=C2C)NC1=O [BILIVERDIN]	Active	Active	78%	363%
C=CC1=C(C)c2cc3[nH]c(cc4nc(cc5[nH]c(cc1n2)c(C)c5CCC(=O)O)C(CCC(=O)O)=C4C)c(C)c3C=C	–	–	97%	–
CCC1=C(C)[C@H](CC2=N/C(=C\c3[nH]c(C[C@@H]4N=C(O)C(C)=C4CC)c(C)c3CCC(=O)O)C(CCC(=O)O)=C2C)N=C1O	–	Active	48%	–
C=CC1=C(C)/C(=C/c2[nH]c(Cc3[nH]c(/C=C4\NC(=O)C(C)=C4C=C)c(C)c3CCC(=O)NCCS(=O)(=O)O)c(CCC(=O)NCCS(=O)(=O)O)c2C)NC1=O [BILIRUBIN DITAURATE]	–	–	64%	268%
C=CC1=C(C)/C(=C\c2[nH]c(Cc3[nH]c(/C=C4/NC(=O)C(C)=C4C=C)c(C)c3CCC(=O)OC)c(CCC(=O)OC)c2C)NC1=O	–	–	68%	–
C=CC1=C(C)/C(=C/C2=NC(=C\c3[nH]c(/C=C4/NC(=O)C(C)=C4C=C)c(C)c3CCC(=O)OC)/C(CCC(=O)OC)=C2C)NC1=O	Active	Active	55%	–
C=CC1=C(C)/C(=C/c2[nH]c(Cc3[nH]c(/C=C4\NC(=O)C(C)=C4C=C)c(C)c3CCC(=O)O)c(CCC(=O)O)c2C)NC1=O [BILIRUBIN]	–	–	82%	352%
CC[C@H]1[C@H](Cc2[nH]c(/C=C3\N=C(C[C@@H]4NC(=O)[C@H](CC)[C@H]4C)C(C)=C3CCC(=O)O)c(CCC(=O)O)c2C)NC(=O)[C@@H]1C	–	Active	57%	–
